Experimental data as given in ChEMBL document CHEMBL1144999, “Identification of a novel, selective GABA(A) alpha5 receptor inverse agonist which enhances cognition” (J Med Chem, 2003).

Legend:
[1] = target: T1, Gamma-aminobutyric acid receptor subunit alpha-5 (Mus musculus) (UniProt Q8BHJ7); test: In vivo [3H]L-655708 binding to mouse GABA-A receptor alpha-5 subunit at 3 mg/kg ip dose; type: organism-based; set-up: dose 3 mg/kg
T1 sequence (whole entry): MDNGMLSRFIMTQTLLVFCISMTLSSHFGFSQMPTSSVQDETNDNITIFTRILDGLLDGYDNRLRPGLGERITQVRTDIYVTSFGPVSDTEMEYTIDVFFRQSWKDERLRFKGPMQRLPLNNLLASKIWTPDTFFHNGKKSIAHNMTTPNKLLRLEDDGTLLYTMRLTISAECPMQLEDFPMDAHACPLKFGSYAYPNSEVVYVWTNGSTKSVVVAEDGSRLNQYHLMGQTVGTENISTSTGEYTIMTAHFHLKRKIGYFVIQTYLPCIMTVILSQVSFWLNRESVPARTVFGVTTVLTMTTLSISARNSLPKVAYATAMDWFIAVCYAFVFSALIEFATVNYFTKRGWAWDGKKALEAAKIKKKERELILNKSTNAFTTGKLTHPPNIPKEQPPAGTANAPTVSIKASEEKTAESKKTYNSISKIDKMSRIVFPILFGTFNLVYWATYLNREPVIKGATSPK
Outline: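 Mice were dosed ip at 10 mL/kg in 70% PEG 300. Controls were vehicle (total binding) and 5 mg/kg bretazenil (nonspecific). [3H]L-655,708 (11 µCi/mL, 1 mL/kg) was given iv 1 min before killing, 30 min after drug. Forebrain was homogenized in ice-cold 10 mM KH2PO4/100 mM KCl pH 7.4, filtered and counted by scintillation. Occupancy = 100 − (drug/vehicle specific binding)×100.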

[2] = target: GABA-A receptor; alpha-3/beta-3/gamma-2 (Homo sapiens) (UniProt P18507+P28472+P34903); test: Efficacy for human GABA-A receptor alpha-3-beta-3-gamma-2 subunits expressed in mammalian fibroblast L(tk-)cells; type: cell-based
[3] = target: T2, GABA-A receptor; alpha-5/beta-3/gamma-2 (Homo sapiens) (UniProt P18507+P28472+P31644); test: Efficacy for human GABA-A receptor alpha-5-beta-3-gamma-2 subunits expressed in mammalian fibroblast L(tk-)cells; type: cell-based
[4] = target: T3, Gamma-aminobutyric acid receptor subunit alpha-5 (Homo sapiens) (UniProt P31644); test: Binding selectivity for GABA-A alpha5 subunit over GABA-A alpha1,alpha2 or alpha3 subunit receptors
T3 sequence (whole entry): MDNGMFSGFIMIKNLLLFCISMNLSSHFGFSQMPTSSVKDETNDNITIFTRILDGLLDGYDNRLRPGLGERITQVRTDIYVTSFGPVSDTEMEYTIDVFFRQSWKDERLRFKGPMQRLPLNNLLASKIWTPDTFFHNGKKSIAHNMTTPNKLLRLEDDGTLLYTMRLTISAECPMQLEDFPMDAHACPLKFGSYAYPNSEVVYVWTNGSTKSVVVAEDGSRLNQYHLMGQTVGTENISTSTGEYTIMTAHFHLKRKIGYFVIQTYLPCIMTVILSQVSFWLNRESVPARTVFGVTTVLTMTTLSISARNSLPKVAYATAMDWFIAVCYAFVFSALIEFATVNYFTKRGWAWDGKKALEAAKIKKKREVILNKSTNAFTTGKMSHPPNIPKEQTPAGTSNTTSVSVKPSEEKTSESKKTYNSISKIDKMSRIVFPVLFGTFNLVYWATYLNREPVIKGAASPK
Outline: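 Ki from [3H]Ro 15-1788 displacement at human recombinant α1, α2, α3 or α5 with β3γ2 receptors in L(tk-) cell membranes. […] Ki is geometric mean ± SEM of three determinations, and the ratio is taken against the α5 Ki.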

[5] = target: GABA-A receptor; alpha-2/beta-3/gamma-2 (Homo sapiens) (UniProt P18507+P28472+P47869); test: Efficacy for human GABA-A receptor alpha-2-beta-3-gamma-2 subunits expressed in mammalian fibroblast L(tk-)cells; type: cell-based
[6] = target: GABA-A receptor; alpha-1/beta-3/gamma-2 (Homo sapiens) (UniProt P14867+P18507+P28472); test: Efficacy for human GABA-A receptor alpha-1-beta-3-gamma-2 subunits expressed in mammalian fibroblast L(tk-)cells; type: cell-based
[7] = target: T2, GABA-A receptor; alpha-5/beta-3/gamma-2 (Homo sapiens); test: Efficacy for GABA-A receptor alpha-5-beta-3-gamma-2 subunits expressed in Xenopus laevis oocytes by two-electrode voltage clamp recording; type: cell-based; details: Oocyte
Outline: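 Two-electrode voltage clamp on Xenopus laevis oocytes injected with human α5β3γ2 cDNA, recorded 2-4 days after injection. Expression checked with 3 mM GABA; oocytes with currents <0.3 μA rejected. A GABA EC20 was determined per oocyte. Compound applied at a single concentration near 100× Ki. Efficacy (%) = (current with compound/control EC20 current × 100) − 100.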

[8] = target: T3, Gamma-aminobutyric acid receptor subunit alpha-5 (Homo sapiens); test: Binding selectivity for human gamma-aminobutyric-acid A receptor alpha-5 over GABA A alpha1,alpha2 and alpha-3 receptors
[9] = target: GABA-A receptor; anion channel; test: Binding affinity for GABA-A Benzodiazepine receptor; type: protein-complex assay
Outline: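 Displacement of [3H]Ro 15-1788 binding from harvested L(tk-) cells stably expressing human recombinant GABA-A receptors with β3 and γ2 subunits plus α1, α2, α3 or α5. […] Ki given as geometric mean ± SEM of three independent determinations.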

Row | SMILES | Occupancy [1] [%] | Efficacy [2] [%] | Efficacy [3] [%] | Selectivity [4] | Efficacy [5] [%] | Efficacy [6] [%] | Efficacy [7] | Selectivity [8] | Ki [9] [nM]
1 | CC1(C)CC(=O)c2c(SCCO)sc(-c3nccs3)c2C1 | 91 | -3 | -51 | 13 | -1 | -21 | -38 |  | 
2 | CCc1c(C(=O)OC)ncc2[nH]c3cc(OC)c(OC)cc3c12 |  |  |  |  | -53 | -71 | -34 | 6 | 
3 | CC(=O)c1cc2c(s1)CCCC1=C2NN(c2ccc(Cl)cc2)C(=O)C1 |  |  |  |  |  |  |  |  | 4.2
